Measured values reported in ChEMBL document CHEMBL4229342, “Synthesis of novel proxyphylline derivatives with dual Anti-Candida albicans and anticancer activity” (Eur J Med Chem, 2018).

What was measured:
Assay type in all cases: functional
CCRF-CEM [1] = assay: Antiproliferative activity against human CCRF-CEM cells assessed as cell viability at 25 uM after 72 hrs by MTT assay; conditions: read-out: Activity
Outline: (§1)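 MTT viability assay in CCRF-CEM and MCF-7 cells after 72 h exposure at 25, 50, 100 and 200 µM. Results are relative to control cells without inhibitor in 0.5% DMSO. Done in triplicate; values are means ± SD of three independent experiments.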

CCRF-CEM [2] = assay: Antiproliferative activity against human CCRF-CEM cells assessed as cell viability at 50 uM after 72 hrs by MTT assay; conditions: read-out: Activity; outline: as §1
CCRF-CEM [3] = assay: Antiproliferative activity against human CCRF-CEM cells assessed as cell viability at 100 uM after 72 hrs by MTT assay; conditions: read-out: Activity; outline: as §1
CCRF-CEM [4] = assay: Antiproliferative activity against human CCRF-CEM cells assessed as cell viability at 200 uM after 72 hrs by MTT assay; conditions: read-out: Activity; outline: as §1
MCF7 [5] = assay: Antiproliferative activity against human MCF7 cells assessed as cell viability at 25 uM after 72 hrs by MTT assay; conditions: MCF7, 72 h, read-out: Activity; outline: as §1
MCF7 [6] = assay: Antiproliferative activity against human MCF7 cells assessed as cell viability at 50 uM after 72 hrs by MTT assay; conditions: MCF7, 72 h, read-out: Activity; outline: as §1
MCF7 [7] = assay: Antiproliferative activity against human MCF7 cells assessed as cell viability at 100 uM after 72 hrs by MTT assay; conditions: MCF7, 72 h, read-out: Activity; outline: as §1
MCF7 [8] = assay: Antiproliferative activity against human MCF7 cells assessed as cell viability at 200 uM after 72 hrs by MTT assay; conditions: MCF7, 72 h, read-out: Activity; outline: as §1
Candida albicans [9] = assay: Growth inhibition of Candida albicans ATCC 90028 at 16 ug/ml incubated for 18 hrs at 35 degC by broth microdilution method relative to control; conditions: ATCC 90028, 18 h, read-out: GI
Candida albicans [10] = assay: Growth inhibition of Candida albicans ATCC 90028 at 16 ug/ml incubated for 48 hrs at 35 degC by broth microdilution method relative to control; conditions: ATCC 90028, 48 h, read-out: GI
Candida albicans [11] = assay: Growth inhibition of Candida albicans ATCC 90028 at 8 ug/ml incubated for 18 hrs at 35 degC by broth microdilution method relative to control; conditions: ATCC 90028, 18 h, read-out: GI
Candida albicans [12] = assay: Growth inhibition of Candida albicans ATCC 90028 at 8 ug/ml incubated for 48 hrs at 35 degC by broth microdilution method relative to control; conditions: ATCC 90028, 48 h, read-out: GI
Candida albicans [13] = assay: Growth inhibition of Candida albicans ATCC 90028 at 4 ug/ml incubated for 18 hrs at 35 degC by broth microdilution method relative to control; conditions: ATCC 90028, 18 h, read-out: GI
Candida albicans [14] = assay: Growth inhibition of Candida albicans ATCC 90028 at 8 ug/ml incubated for 4 hrs at 35 degC by broth microdilution method relative to control; conditions: ATCC 90028, 4 h, read-out: GI
Candida albicans [15] = assay: Growth inhibition of Candida albicans ATCC 90028 at 2 ug/ml incubated for 18 hrs at 35 degC by broth microdilution method relative to control; conditions: ATCC 90028, 18 h, read-out: GI
Candida albicans [16] = assay: Growth inhibition of Candida albicans ATCC 90028 at 2 ug/ml incubated for 4 hrs at 35 degC by broth microdilution method relative to control; conditions: ATCC 90028, 4 h, read-out: GI
Candida albicans [17] = assay: Growth inhibition of Candida albicans ATCC 90028 at 1 ug/ml incubated for 18 hrs at 35 degC by broth microdilution method relative to control; conditions: ATCC 90028, 18 h, read-out: GI
Candida albicans [18] = assay: Growth inhibition of Candida albicans ATCC 90028 at 1 ug/ml incubated for 4 hrs at 35 degC by broth microdilution method relative to control; conditions: ATCC 90028, 4 h, read-out: GI
Candida albicans [19] = assay: Growth inhibition of Candida albicans ATCC 90028 at 0.5 ug/ml incubated for 18 hrs at 35 degC by broth microdilution method relative to control; conditions: ATCC 90028, 18 h, read-out: GI
Candida albicans [20] = assay: Growth inhibition of Candida albicans ATCC 90028 at 0.5 ug/ml incubated for 4 hrs at 35 degC by broth microdilution method relative to control; conditions: ATCC 90028, 4 h, read-out: GI
Candida albicans [21] = assay: Growth inhibition of Candida albicans ATCC 90028 at 0.25 ug/ml incubated for 18 hrs at 35 degC by broth microdilution method relative to control; conditions: ATCC 90028, 18 h, read-out: GI
Candida albicans [22] = assay: Growth inhibition of Candida albicans ATCC 90028 at 0.25 ug/ml incubated for 4 hrs at 35 degC by broth microdilution method relative to control; conditions: ATCC 90028, 4 h, read-out: GI
Candida albicans [23] = assay: Growth inhibition of Candida albicans ATCC 90028 at 0.125 ug/ml incubated for 18 hrs at 35 degC by broth microdilution method relative to control; conditions: ATCC 90028, 18 h, read-out: GI
Candida albicans [24] = assay: Growth inhibition of Candida albicans ATCC 90028 at 0.125 ug/ml incubated for 4 hrs at 35 degC by broth microdilution method relative to control; conditions: ATCC 90028, 4 h, read-out: GI
Candida albicans [25] = assay: Growth inhibition of Candida albicans ATCC 90028 at 0.0625 ug/ml incubated for 18 hrs at 35 degC by broth microdilution method relative to control; conditions: ATCC 90028, 18 h, read-out: GI
Candida albicans [26] = assay: Growth inhibition of Candida albicans ATCC 90028 at 0.0625 ug/ml incubated for 4 hrs at 35 degC by broth microdilution method relative to control; conditions: ATCC 90028, 4 h, read-out: GI
Candida albicans [27] = assay: Growth inhibition of Candida albicans ATCC 90028 at 0.0313 ug/ml incubated for 18 hrs at 35 degC by broth microdilution method relative to control; conditions: ATCC 90028, 18 h, read-out: GI
Candida albicans [28] = assay: Growth inhibition of Candida albicans ATCC 90028 at 0.0313 ug/ml incubated for 4 hrs at 35 degC by broth microdilution method relative to control; conditions: ATCC 90028, 4 h, read-out: GI
Candida albicans [29] = assay: Fungicidal activity against Candida albicans ATCC 90028 assessed as log reduction in cell viability at 16 ug/ml after 48 hrs at 35 degC
Outline: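 MFC assay on C. albicans ATCC 90028 following M27-A3, at the molar equivalent of 16 µg/mL. CFU of treated cells were compared with CFU of the untreated inoculum. Activity is given as lg R = lg CFU/mL control − lg CFU/mL treated, and lg R ≥3 was defined as fungicidal. Values are means of two independent experiments.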

SMILES	viability at 25 µM (CCRF-CEM [1]) [%]	viability at 50 µM (CCRF-CEM [2]) [%]	viability at 100 µM (CCRF-CEM [3]) [%]	viability at 200 µM (CCRF-CEM [4]) [%]	viability at 25 µM (MCF7 [5]) [%]	viability at 50 µM (MCF7 [6]) [%]	viability at 100 µM (MCF7 [7]) [%]	viability at 200 µM (MCF7 [8]) [%]	inhibition of growth at 16 µg/mL (Candida albicans [9]) [%]	inhibition of growth at 16 µg/mL (Candida albicans [10]) [%]	inhibition of growth at 8 µg/mL (Candida albicans [11]) [%]	inhibition of growth at 8 µg/mL (Candida albicans [12]) [%]	inhibition of growth at 4 µg/mL (Candida albicans [13]) [%]	inhibition of growth at 8 µg/mL (Candida albicans [14]) [%]	inhibition of growth at 2 µg/mL (Candida albicans [15]) [%]	inhibition of growth at 2 µg/mL (Candida albicans [16]) [%]	inhibition of growth at 1 µg/mL (Candida albicans [17]) [%]	inhibition of growth at 1 µg/mL (Candida albicans [18]) [%]	inhibition of growth at 0.5 µg/mL (Candida albicans [19]) [%]	inhibition of growth at 0.5 µg/mL (Candida albicans [20]) [%]	also measured
COC(C(=O)OC(C)Cn1cnc2c1c(=O)n(C)c(=O)n2C)c1cccc2ccccc12 (stereo not given)	96.6	87.9	51.4	34.6	92.6	87.7	83.3	76.9	99.8	99.4	100	99.6	99.5	99	99.9	99.3	100	99.3	100	99.1	inhibition of growth at 0.25 µg/mL (Candida albicans [21]): 99.9%; inhibition of growth at 0.25 µg/mL (Candida albicans [22]): 98.9%; inhibition of growth at 0.125 µg/mL (Candida albicans [23]): 100%; inhibition of growth at 0.125 µg/mL (Candida albicans [24]): 100%; inhibition of growth at 0.0625 µg/mL (Candida albicans [25]): 100%; inhibition of growth at 0.0625 µg/mL (Candida albicans [26]): 100%; inhibition of growth at 0.0313 µg/mL (Candida albicans [27]): 100%; inhibition of growth at 0.0313 µg/mL (Candida albicans [28]): 99.5%; log(activity) (Candida albicans [29]): 0.5
CC(Cn1cnc2c1c(=O)n(C)c(=O)n2C)OC(=O)N1c2ccccc2Sc2ccccc21 (stereo not given)	105	77.4	33.8	47.1	90.5	89.9	73.4	37	100	99.2	99.7	99.2	99.9	99.5	99.8	99.2	99.8	99	99.8	99.5	inhibition of growth at 0.25 µg/mL (Candida albicans [21]): 100%; inhibition of growth at 0.25 µg/mL (Candida albicans [22]): 99.5%; inhibition of growth at 0.125 µg/mL (Candida albicans [23]): 99.9%; inhibition of growth at 0.125 µg/mL (Candida albicans [24]): 99.2%; inhibition of growth at 0.0625 µg/mL (Candida albicans [25]): 99.9%; inhibition of growth at 0.0625 µg/mL (Candida albicans [26]): 99.2%; inhibition of growth at 0.0313 µg/mL (Candida albicans [27]): 100%; inhibition of growth at 0.0313 µg/mL (Candida albicans [28]): 99.3%; log(activity) (Candida albicans [29]): 0.3
CC(Cn1cnc2c1c(=O)n(C)c(=O)n2C)OC(=O)C1c2ccccc2-c2ccccc21 (stereo not given)	41.5	2.8	0.1	2.3	101	85.1	63.5	28.3	99.8	99.3	99.8	99.4	100	99.4	100	99.4	99.8	99.3	99.8	99.1	inhibition of growth at 0.25 µg/mL (Candida albicans [21]): 99.9%; inhibition of growth at 0.25 µg/mL (Candida albicans [22]): 99%; inhibition of growth at 0.125 µg/mL (Candida albicans [23]): 99.7%; inhibition of growth at 0.125 µg/mL (Candida albicans [24]): 98.9%; inhibition of growth at 0.0625 µg/mL (Candida albicans [25]): 99.7%; inhibition of growth at 0.0625 µg/mL (Candida albicans [26]): 99%; inhibition of growth at 0.0313 µg/mL (Candida albicans [27]): 99.8%; inhibition of growth at 0.0313 µg/mL (Candida albicans [28]): 99.3%; log(activity) (Candida albicans [29]): 0.8
Brc1c(Br)c(Br)c2[nH]cnc2c1Br	6.3	0	0	0	19.6	24.6	9	1.7	–	–	–	–	–	–	–	–	–	–	–	–	–
